Measurements: paper PMC7138454 (Journal of medicinal chemistry, 2014)
Values joined by “and” are separate entries in the source; they are usually repeats but may differ in a detail not shown here. Identical values can stand only once. “Also recorded” adds a separate entry of the source. Like-named read-outs stand apart in the source and are kept apart here.

What was measured:
OXE receptor [1] = molecular target: T1, OXE receptor (Homo sapiens, UniProt Q8TDS5); test: 5-oxo-ETE-induced calcium mobilization in indo-1-loaded neutrophils; format: cell-based; conditions: for Effect on 5-oxo-ETE-induced calcium mobilization: compound 10 μM
T1 sequence (Q8TDS5 whole entry): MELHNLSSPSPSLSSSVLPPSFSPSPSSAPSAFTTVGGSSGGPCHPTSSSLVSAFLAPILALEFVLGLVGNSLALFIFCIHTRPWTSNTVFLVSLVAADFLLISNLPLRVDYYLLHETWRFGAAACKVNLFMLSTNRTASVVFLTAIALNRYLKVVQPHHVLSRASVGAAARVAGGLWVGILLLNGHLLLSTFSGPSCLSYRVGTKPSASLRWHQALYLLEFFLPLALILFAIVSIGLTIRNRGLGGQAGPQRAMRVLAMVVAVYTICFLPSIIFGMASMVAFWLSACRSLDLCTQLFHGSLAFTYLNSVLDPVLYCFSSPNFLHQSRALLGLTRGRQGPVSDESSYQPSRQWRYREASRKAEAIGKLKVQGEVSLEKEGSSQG

LTB4 = test: Selectivity: calcium mobilization in neutrophils in response to LTB4; format: cell-based, human; conditions: compound 10 μM; LTB4 10 nM
How it was run: (§1)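 Neutrophils were prepared by dextran sedimentation, Ficoll and hypotonic lysis, loaded with indo-1 AM, and placed in a stirred cuvette at 37 °C in PBS with Ca++ 1.8 mM and Mg++ 1 mM. Fluorescence was read at excitation 331 nm and emission 410 nm. Vehicle or test compound was added at baseline, 5-oxo-ETE (10 nM final) 2 min later, and the second agonist 2 min after that. Digitonin (0.1% final) followed 1 min later for maximal signal.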

PAF = test: Selectivity: calcium mobilization in neutrophils in response to PAF; format: cell-based, human; conditions: compound 10 μM; PAF 10 nM
How it was run: as §1

fMLP = test: Selectivity: calcium mobilization in neutrophils in response to fMLP; format: cell-based, human; conditions: compound 10 μM; fMLP 100 nM
How it was run: as §1

IL-8 = test: Selectivity: calcium mobilization in neutrophils in response to IL-8; format: cell-based, human; conditions: compound 10 μM; IL-8 10 nM
How it was run: as §1

[2] = Metabolism by rat liver homogenates in the presence of NADPH; format: in vitro ADME; conditions: 20 μM, NADPH 1 mM, 60 min, 37 °C
How it was run: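 Liver from male Sprague-Dawley rats was homogenised in ice-cold 0.25 M sucrose and spun at 600 × g for 10 min; the supernatant served as homogenate. It was incubated with test compound (20 μM) in phosphate buffer (pH 7.4, 50 mM final) with NADPH (1 mM final) for 60 min at 37 °C. Reactions were stopped with ice-cold MeOH. Products were analysed by reversed-phase C18 HPLC (22–42% acetonitrile gradient, 0.02% acetic acid) with photodiode-array UV detection.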

[3] = Metabolism by rat liver homogenates in medium favoring β-oxidation; format: in vitro ADME; conditions: medium containing ATP, CoA, L-carnitine and NAD+
[4] = Preliminary pharmacokinetic experiments in rats, oral administration; format: in vivo, rat; conditions: unpublished data
OXE receptor [5] = molecular target: T1, OXE receptor; conditions: concentration of 30 μM; cited from earlier work
OXE receptor [6] = conditions: cited from earlier work
OXE receptor [7] = molecular target: T1, OXE receptor; conditions: cited from earlier work
eosinophils = test: 5-oxo-ETE-induced actin polymerization in eosinophils; format: cell-based, human; conditions: 5-oxo-ETE 10 nM
neutrophils = test: 5-oxo-ETE-induced actin polymerization in neutrophils; format: cell-based, human; conditions: 5-oxo-ETE 10 nM
How it was run: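 Unfractionated leukocytes came from healthy-donor blood by dextran sedimentation and hypotonic lysis. They were labelled with APC anti-CD49d (30 min, ice) and held at 5.5 × 10^6 cells/ml in PBS with Ca++ 1.8 mM and Mg++ 1 mM. Cells were preincubated 5 min at 37 °C with DMSO vehicle or test compound, then given 5-oxo-ETE (10 nM final) for 20 s. They were fixed in formaldehyde (8.5% final), permeabilised with lysophosphatidylcholine and stained overnight at 4 °C with NBD-phallacidin (0.3 μM final). F-actin was read by flow cytometry.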

OXE receptor [8] = molecular target: T1, OXE receptor; test: Agonist activity: calcium mobilization in neutrophils by the compound itself; format: cell-based
How it was run: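 Neutrophils were isolated by dextran sedimentation, Ficoll centrifugation and hypotonic lysis, then loaded with indo-1 AM. In PBS with Ca++ 1.8 mM and Mg++ 1 mM (final, added 5 min before), cells sat in a stirred cuvette at 37 °C. Fluorescence was read at excitation 331 nm and emission 410 nm. After a stable baseline, DMSO vehicle or test compound was added, and 2 min later 5-oxo-ETE (10 nM final). Digitonin (0.1% final) gave maximal fluorescence.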

[9] = calcium mobilization, 5-oxo-ETE 10 nM

CCCCCCc1cc2ccc(Cl)cc2n1C(=O)CC(C)CC(=O)O (racemic) [compound 34, 5-(6-Chloro-2-hexyl-indol-1-yl)-3-methyl-5-oxo-pentanoic acid]
Effect on 5-oxo-ETE-induced calcium mobilization (OXE receptor [1]; 5-oxo-ETE 10 nM): completely blocked | Effect on calcium response to LTB4 (LTB4): no effect | Effect on calcium response to PAF (PAF): no effect | Effect on calcium response to fMLP (fMLP): no effect | Effect on calcium response to IL-8 (IL-8): no effect | Converted to a more polar product [2]: about 12% | Extent of metabolism [2]: metabolized to a small extent | Metabolism under conditions favoring β-oxidation [3]: Negligible metabolism; also recorded: no evidence for the metabolism | Appearance in the blood [4]: appear rapidly in the blood

CCCCCCc1c(C(=O)CC(C)CC(=O)O)c2cc(Cl)ccc2n1C (racemic) [compound 53, 5-(5-Chloro-2-hexyl-1-methyl-1H-indol-3-yl)-3-methyl-5-oxo-pentanoic acid]
IC50 (OXE receptor [1]; IC50, inhibition of 5-oxo-ETE-induced calcium mobilization in neutrophils, 5-oxo-ETE 10 nM added 2 min after antagonist): 0.028 µM and ~0.03 µM | Further increase in antagonist potency relative to 51 and 52 (OXE receptor [1]; [9]): over 10 fold | Effect on 5-oxo-ETE-induced calcium mobilization (OXE receptor [1]; 5-oxo-ETE 10 nM): completely blocked | Effect on calcium response to LTB4 (LTB4): no effect | Effect on calcium response to PAF (PAF): no effect | Effect on calcium response to fMLP (fMLP): no effect | Effect on calcium response to IL-8 (IL-8): no effect | Extent of metabolism [2]: metabolized to an even lesser extent | Metabolism under conditions favoring β-oxidation [3]: Negligible metabolism; also recorded: no evidence for the metabolism | Appearance in the blood [4]: appear rapidly in the blood

O=C(O)CCCC(=O)n1ccc2ccccc21 [1(5-oxovalerate)indole]
Antagonist activity (OXE receptor [5]): no detectable activity

CCCCC/C=C\C/C=C\C/C=C\C=C\[C@@H](O)CCCC(=O)O [5-HETE, 5S-hydroxy-6E,8Z,11Z,14Z-eicosatetraenoic acid]
Times less potent than 5-oxo-ETE (OXE receptor [6]): 100 times

CCCCC/C=C\C[C@H](O)/C=C/C=C\C=C\C(=O)CCCC(=O)O [5-oxo-12-HETE, 5-oxo-12S-hydroxy-6E,8Z,10E,14Z-eicosatetraenoic acid]
Agonist activity (calcium mobilization by the compound itself) (OXE receptor [7]): Neither compound mobilized intracellular calcium; also recorded: not itself affecting intracellular calcium levels

O=C(O)CCCC(=O)/C=C/C=C\C/C=C\C/C=C\CCCCCO [5-oxo-20-hydroxy-ETE]
Times less potent than 5-oxo-ETE (OXE receptor [6]): 100 times

CCCCC/C=C\C[C@H](O)/C=C/C=C/C=C/C(=O)CCCC(=O)O [8-trans-5-oxo-12-HETE]
Agonist activity (calcium mobilization by the compound itself) (OXE receptor [7]): Neither compound mobilized intracellular calcium

CCCCC/C=C\CC(=O)/C=C/C=C\C/C=C\CCCC(=O)O [12-oxo-ETE]
Activation of the OXE receptor (OXE receptor [6]): do not activate the OXE receptor

CCCCCC(=O)/C=C/C=C\C/C=C\C/C=C\CCCC(=O)O [15-oxo-ETE]
Activation of the OXE receptor (OXE receptor [6]): do not activate the OXE receptor

CSc1nc2ccc3nc(NC(=O)C(c4ccccc4)c4ccccc4)sc3c2s1 [Gue1654, 7-(methylthio)-2-[(2,2-diphenylacetyl)amino]benzo[1,2-d:4,3-d′]bisthiazole]
Times less potent than 53 and 34 in blocking actin polymerization in eosinophils (eosinophils): about 10 times | Times less potent than 53 and 34 in blocking actin polymerization in neutrophils (neutrophils): about 10 times

CCCCc1cc2ccccc2n1C(=O)CCCC(=O)O [compound 8]
Reduction in antagonist potency relative to 10 (OXE receptor [1]; [9]): over 10 fold

CCCCCc1cc2ccccc2n1C(=O)CCCC(=O)O [compound 9]
Antagonist potency compared with 10 (OXE receptor [1]; [9]): small decrease in potency

CCCCCCc1cc2ccccc2n1C(=O)CCCC(=O)O [compound 10]
Effect on 5-oxo-ETE-induced calcium mobilization (OXE receptor [1]; 5-oxo-ETE 10 nM): completely abolished

CCCCCCCc1cc2ccccc2n1C(=O)CCCC(=O)O [compound 11]
Antagonist potency compared with 10 (OXE receptor [1]; [9]): slightly increased potency

CCCCCCCCc1cc2ccccc2n1C(=O)CCCC(=O)O [compound 12]
Antagonist potency compared with 10 (OXE receptor [1]; [9]): slightly increased potency

CCCCCCCCCCCc1cc2ccccc2n1C(=O)CCCC(=O)O [compound 13]
Antagonist potency compared with 10 (OXE receptor [1]; [9]): slightly increased potency

CCCC/C=C/c1cc2ccccc2n1C(=O)CCCC(=O)O [compound 14, 5-(2-Hex-1-enyl-indol-1-yl)-5-oxo-pentanoic acid]
Antagonist potency compared with 10 (OXE receptor [1]; [9]): reduced potency

CCCCCCCCC/C=C\c1cc2ccccc2n1C(=O)CCCC(=O)O [compound 15, (Z)-5-oxo-5-(2-(undec-1-en-1-yl)-1H-indol-1-yl)pentanoic acid]
Antagonist potency compared with 13 (OXE receptor [1]; [9]): little effect

CCCCCCc1cc2ccccc2n1C(=O)CC(C)(C)CC(=O)O [compound 17, 5-(2-hexyl-1H-indol-1-yl)-3,3-dimethyl-5-oxopentanoic acid]
Reduction in antagonist potency relative to 10 (OXE receptor [1]; [9]): about 10 fold

CCCCCCc1cc2ccccc2n1C(=O)CC1(CC(=O)O)CC1 [compound 25, 2-(1-(2-(2-hexyl-1H-indol-1-yl)-2-oxoethyl)cyclopropyl)acetic acid]
Antagonist potency compared with 10 (OXE receptor [1]; [9]): relatively little effect

CCCCCCc1cc2ccccc2n1C(=O)CC(C)CC(=O)O (stereo not shown) [compound 27, 5-(2-hexyl-1H-indol-1-yl)-3-methyl-5-oxopentanoic acid]
Increase in antagonist potency relative to 10 (OXE receptor [1]; [9]): over 10 times

CCCCCCc1cc2ccccc2n1C(=O)CCC(=O)O [compound 29, 4-(2-Hexyl-indol-1-yl)-4-oxo-butyric acid]
Antagonist potency compared with 10 (OXE receptor [1]; [9]): nearly eliminated antagonist activity

CCCCCCc1cc2ccc(Br)cc2n1C(=O)CC(C)CC(=O)O (stereo not shown) [compound 35, 5-(6-bromo-2-hexyl-1-H-indol-1-yl)-3-methyl-5-oxo-pentanoic acid]
Increase in antagonist potency relative to 27 (OXE receptor [1]; [9]): approximately 3 fold

CCCCCCc1cc2ccc(OC)cc2n1C(=O)CC(C)CC(=O)O (stereo not shown) [compound 36, 5-(2-hexyl-6-methoxy-1-H-indol-1-yl)-3-methyl-5-oxo-pentanoic acid]
Antagonist potency compared with 27 (OXE receptor [1]; [9]): reduced potency by several fold

CCCCCCc1cc2cc(Cl)ccc2n1C(=O)CC(C)CC(=O)O (stereo not shown) [compound 41, 5-(5-chloro-2-hexyl-1-H-indol-1-yl)-3-methyl-5-oxo-pentanoic acid]
Antagonist potency compared with 27 (OXE receptor [1]; [9]): relatively little effect

CCCCCCc1cc2cc(Br)ccc2n1C(=O)CC(C)CC(=O)O (stereo not shown) [compound 42, 5-(5-bromo-2-hexyl-1-H-indol-1-yl)-3-methyl-5-oxo-pentanoic acid]
Antagonist potency compared with 27 (OXE receptor [1]; [9]): reduced potency by several fold

CCCCCCc1c(C)c2ccccc2n1C(=O)CC(C)CC(=O)O (stereo not shown) [compound 47, 5-(2-hexyl-3-methyl-1-H-indol-1-yl)-3-methyl-5-oxo-pentanoic acid]
Antagonist potency compared with 27 (OXE receptor [1]; [9]): relatively little effect

CCCCCCc1[nH]c2ccccc2c1C(=O)CCCC(=O)O [compound 48, 5-(2-Hexyl-1H-indol-3-yl)-5-oxo-pentanoic acid]
Effect on 5-oxo-ETE-induced calcium mobilization (OXE receptor [1]; 5-oxo-ETE 10 nM): modest antagonist effect

CCCCCCc1c(C(=O)CCCC(=O)O)c2ccccc2n1C [compound 50, 5-(2-hexyl-1-methyl-1-H-indol-3-yl)-5-oxo-pentanoic acid]
Antagonist potency compared with 48 (OXE receptor [1]; [9]): slightly increased potency

CCCCCCc1c(C(=O)CCCC(=O)O)c2cc(Cl)ccc2n1C [compound 51, 5-(5-chloro-2-hexyl-1-methyl-1-H-indol-3-yl)-5-oxo-pentanoic acid]
Antagonist potency compared with 27 (OXE receptor [1]; [9]): less potent than 27 | Increase in antagonist potency relative to 50 (OXE receptor [1]; [9]): about 10 times

CCCCCCc1c(C(=O)CC(C)CC(=O)O)c2cc(Br)ccc2n1C (stereo not shown) [compound 54, 5-(5-bromo-2-hexyl-1-methyl-1-H-indol-3-yl)-3-methyl-5-oxo-pentanoic acid]
Antagonist potency compared with 53 (OXE receptor [1]; [9]): equipotent

CCCCCCc1c(C(=O)CC(C)CC(=O)O)c2ccc(Cl)cc2n1C (stereo not shown) [compound 56, 5-(6-chloro-2-hexyl-1-methyl-1-H-indol-3-yl)-3-methyl-5-oxo-pentanoic acid]
Increase in antagonist potency relative to 52 (OXE receptor [1]; [9]): about 4 fold

CCCCCCc1nc2ccccc2cc1C(=O)CCCC(=O)O [quinoline derivative]
Agonist activity (calcium mobilization by the compound itself) (OXE receptor [8]): did not act as an agonist
